This is an account of results in PubChem BioAssay AID1217 (Sanford-Burnham Center for Chemical Genomics, 2008).

Hit rate of the full screen: of about 190,000 compounds, about 1,300 (0.68%) were called active. Shown is part of a subset that was picked to be rich in actives. Unmarked numbers belong to inactive results.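 The calls were made as follows: active = primary screen inhibition at 20 µM above a set limit (cut at about 50% in these data); inactive = the rest.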

The assay concerns diaphorase (Clostridium kluyveri). The assay is described as follows: diaphorase inhibitors and chemical oxidizers, primary screen, counter-screen for diaphorase-coupled primary assays, biochemical, uHTS, resorufin fluorescence (AID 1217).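 Also: plate controls were DMSO with full reaction for no effect and wells lacking NADH for full effect.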 The settings on record: diaphorase resazurin-to-resorufin fluorescence, NADH, 16 min; at 20 µM; active compounds read high; bacterial (C. kluyveri) enzyme, not human. Put shortly:
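Assay system – diaphorase enzyme from Clostridium kluyveri · Amount – diaphorase 0.14 U/mL (working solution) · Times – reaction incubation of 16 min at room temperature · Controls – No-NADH positive control and DMSO neutral control · Signal – resorufin fluorescence 544/590 nm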
Turning to `COc1ccc(NC(=O)Nc2ccc3nsnc3c2)cc1`, the inhibition (as a rule, the change of the read-out against control, counted positive when it falls) was 15.1%. Turning to `O=C(Oc1cccc(NC2=NS(=O)(=O)c3ccccc32)c1)c1ccncc1`, the inhibition is 50.9% (active). Then `CCOc1ccc(CN2CCN(Cc3ccc(C)o3)CC2CCO)cc1` (stereo unspecified), with -6.4%. As to `CC(C)Oc1ccc(CC(=O)NNC(=S)Nc2ccc(Br)cc2)cc1`, the inhibition is -0.6%. For the compound `CC(C)(C)C1CCC(C(=O)Nc2cccnc2)CC1` (stereo unspecified), the inhibition was 6.1%. On to `C=CCNC(=S)NNC(=O)COc1c(Cl)cc(Cl)cc1Cl`, for which the inhibition was 10.5%.

As to `Cc1ccc(CNC(=O)Cn2c(=O)c3sccc3n(Cc3cccc([N+](=O)[O-])c3)c2=O)cc1`, the inhibition was -2.4%. For `O=C(N/N=C/c1ccc2c(c1)OCO2)C(=O)N1CCCC1`, the inhibition was -1.9%. For the compound `c1coc(-c2nc3nc4ccccc4n3nc2-c2ccco2)c1`, the inhibition was 57.8% (active). For the compound `COc1ccc(C(=O)Nc2cccnc2)cc1C(=O)Nc1cccnc1`, the inhibition was -17.7%. With `C(=C\c1ccccc1)/CSc1nnc(-c2cccnc2)n1Cc1ccco1`, the inhibition is 53.4% (active).

Turning to `O=C1CC(=O)Nc2cc(S(=O)(=O)N3CCN(c4cccc(C(F)(F)F)c4)CC3)ccc2N1`, the inhibition is 0.3%. On to `Cc1nc(-c2ccc(Cl)cc2)sc1C(=O)CBr`, for which the inhibition is 52.6% (active). The figure for `Cn1c(-c2ccco2)nc2cc3ccccc3cc21` is 18.4%. With `O=C1OCC2=C1C(c1ccccc1)CC(=O)N2c1cccc(F)c1` (stereo unspecified), the inhibition was -4.2%.

With `COc1ccc(N2CCN(CCCNC(=O)C3CCN(S(=O)(=O)N4CCOCC4)CC3)CC2)cc1`, the inhibition was 0.3%. With `Cc1ccc(NC(=O)c2sc3nc(N)c(C#N)cc3c2N)cc1`, the inhibition is 18.4%. With `COc1cc(CNCCN(C)C)ccc1OCc1c(F)cccc1Cl`, the inhibition was 3.9%.

`OC(COc1ccc(CN2CCSCC2)cc1)CN1CCCCC1` (stereo unspecified): the inhibition was 6.8%.

Regarding `COc1ccc(OC)c2[nH]c(=O)c(CCNC(=O)C(C)(C)C)cc12`, the inhibition was 2.9%.

For the compound `O=C(Cc1cccs1)Nc1nnc(SCc2ccc(F)cc2)s1`, the inhibition was 11.1%. Then `COc1cc(N/C=C2\CC(=O)NC(C)=C2C#N)cc(OC)c1OC`, with 51.1% (active); and `Cc1cccc(N2CCC(NCc3c(C(=O)N4CCCCC4)nc4c(C)cccn34)CC2)c1`, with -5.4%; and `COC(=O)C1=C(C)NC(=O)CC1c1ccccc1OC` (stereo unspecified), with 6.8%.

Consider `CC(C)(C)SCCNC(=O)c1cccc([N+](=O)[O-])c1`, for which the inhibition is 1.8%. Then `C[C@H](NC(=O)c1ccccc1Cl)C(=O)OCCOc1cccc(Cl)c1`, with 11.2%; and `COc1ccc2c(c1)C(C)=CC(C)(C)N2C(=O)CNCc1ccc2c(c1)OCO2`, with 34.2%. Take `COc1cccc(NC(=O)c2ccc(S(=O)(=O)N(C)C)cc2)c1`: the inhibition was 5.6%. `Cc1ccnc(-n2sc3ccccc3c2=O)n1`: the inhibition is 57% (active). Take `OC(COCc1ccco1)CN1CCN(c2ccccc2)CC1` (stereo unspecified): the inhibition was 3.1%. Turning to `O=S(=O)(Nc1ccc2cn[nH]c2c1)c1ccccc1`, the inhibition is 6.9%.

Take `COc1cccc(OC)c1C(=O)NC(=S)Nc1ccc(N2CCOCC2)c(Cl)c1`: the inhibition is 27.9%. Consider `COc1ccc(NS(=O)(=O)c2cc(NC(=O)CC(=O)c3ccc([N+](=O)[O-])cc3)ccc2C)cc1`, for which the inhibition was -19.9%. The figure for `Cc1ccc(O)c(NC(=S)NC(=O)COc2ccc(Br)cc2)c1` is 1.8%; for `O=c1[nH]c(=S)[nH]c2[nH]c(=S)[nH]c12` it is 87.4% (active); for `CN(C(=O)CSc1nnc(Nc2ccccc2)s1)C1CCS(=O)(=O)C1` (stereo unspecified) it is 15%. The figure for `COc1cccc(-n2cc(C(=O)O)c3ccccc3c2=O)c1` is 6.7%; for `Cc1ccc(S(=O)(=O)CC(=O)Nc2c(C)n(C)n(-c3ccccc3)c2=O)cc1` it is -0.5%. `O=C(COC(=O)c1cc([N+](=O)[O-])ccc1NCc1ccccc1)NC1CCCCC1`: the inhibition is 3%.

As to `CN(CC#CCC(c1ccccc1)c1ccccc1)C(C)(C)C`, the inhibition is 17.9%.

In the case of `Cc1cc(C)n(CC(=O)Nc2ccc([N+](=O)[O-])cc2)n1`, the inhibition is 19.4%. For `Cc1ccc(NC(=O)CSc2nnc(COc3ccccc3C)o2)cc1`, the inhibition is 55.6% (active). Take `Oc1c(C=Nc2cccc3nsnc23)ccc2ccccc12`: the inhibition was 62.8% (active). As for `CCOc1cc(/C=N/NC(=O)c2ccc(CSc3nncn3C)cc2)ccc1OCC(=O)N1CCOCC1`, the inhibition was -14%. The figure for `C#Cc1ccc([C@@H]2C=C(C(=O)O)O[C@H](OCCCCO)C2)cc1` is 15%. In the case of `Cc1cccc(NC(=O)CSc2nnc(-c3ccco3)o2)c1`, the inhibition was 9.8%. `c1ccc(-c2nnc3n2NC(c2ccc4c(c2)OCO4)S3)cc1` (stereo unspecified): the inhibition is 50% (active). `COC(=O)C[n+]1cccc2ccccc21`: the inhibition was 2.1%. The figure for `N#Cc1c(-c2ccc(F)cc2)cc(C2CC2)nc1SCC(=O)c1cccs1` is 12.8%; for `CC(=O)NC(Cc1ccccc1)C(=O)NC1CCN(c2ncccc2[N+](=O)[O-])CC1` (stereo unspecified) it is 15.7%; for `CC(C)(C)NC(=O)C(=O)NN=C1CCCCCCC1` it is 3.8%. For `CCNCc1cc2cc(C)ccc2[nH]c1=O`, the inhibition is 20%. As for `CCC(C)(C)N=C(NC#N)Nc1cccnc1`, the inhibition was 59.6% (active). Take `COc1cccc(-c2ccc(C#N)c(SCC(=O)NCCc3ccc(Cl)cc3)n2)c1`: the inhibition is 7%. Regarding `CCOC(=O)C1=NOC(Cn2cc(C(C)=O)c(=O)[nH]c2=O)C1` (stereo unspecified), the inhibition was 2.6%. For the compound `O=C(N1CCCCC1)N1CCN(C(=O)N2CCCCC2)CC1`, the inhibition was -5.4%. Take `CCNc1ccc(C(=O)OCC(=O)N2c3ccccc3NC(=O)C2(C)C)cc1[N+](=O)[O-]`: the inhibition is 19.8%. Then `Cc1[nH]n(-c2ccc(Cl)cc2)c(=O)c1/C=N/n1c(C)nc2ccccc2c1=O`, with -6.7%. Turning to `CCN(C(=O)COC(=O)c1ccc(COc2ccc3c(C)cc(=O)oc3c2)cc1)C1CCS(=O)(=O)C1` (stereo unspecified), the inhibition is 0.7%. For the compound `COc1ccccc1Oc1ccc(S(=O)(=O)Nc2cccnc2)cc1`, the inhibition was 9.6%. `CN(C)NC(=O)C(NC(=O)c1ccc(N)cc1)C12CC3CC(CC(C3)C1)C2` (stereo unspecified): the inhibition is 4.7%.
